Source: ChEMBL document CHEMBL1949509, “Fluorinated dual antithrombotic compounds based on 1,4-benzoxazine scaffold” (Eur J Med Chem, 2012)
pIC50, pKi: −log10 of the molar value.

How the values were obtained:
Integrin alpha-V/beta-3 = Integrin alpha-V/beta-3 (Homo sapiens, UniProt P05106+P06756); test: Displacement of biotinylated fibrinogen from human […] receptor after 2 hrs by chemiluminescence assay; format: protein-complex assay
Coagulation factor X = Coagulation factor X (Homo sapiens, UniProt P00742); test: Inhibition of factor 10a using S-2222 as substrate preincubated for 15 mins prior substrate addition measured for every 10 secs by spectrophotometry
Procedure, shortened: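 Amidolytic chromogenic assay. Factor Xa at 1 mBAEEE/mL final with S-2222 at […] final. Inhibitor at three concentrations, diluted from 10 mmol/L DMSO stock, preincubated with enzyme in HBSA buffer for 15 min at 25 °C. A405 read every 10 s. Run in triplicate. Ki by Cheng–Prusoff from initial linear rates, averaged over concentration combinations.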

[1] = biological target: Integrin alpha-IIb/beta-3 (Homo sapiens, UniProt P05106+P08514); test: Displacement of biotinylated fibrinogen from human alpha2b-beta3 receptor after 2 hrs by chemiluminescence assay; format: protein-complex assay
Prothrombin = Prothrombin (Homo sapiens, UniProt P00734)
[2] = Selectivity ratio of Ki for trypsin to Ki for thrombin
Procedure, shortened: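 Trypsin at 0.5 nkat/mL with S-2222 at 50 and 100; thrombin at 0.5 NIH E/mL with S-2238 at […]. Triplicates, three inhibitor concentrations.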

[3] = Selectivity ratio of Ki for factor 10a to Ki for thrombin
Procedure, shortened: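 Factor Xa at 1 mBAEEE/mL with S-2222 at 100 and 200; thrombin at 0.5 NIH E/mL with S-2238 at […]. Triplicates, three inhibitor concentrations.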

Coagulation factor X, sequence (P00742 41-179 limits assumed): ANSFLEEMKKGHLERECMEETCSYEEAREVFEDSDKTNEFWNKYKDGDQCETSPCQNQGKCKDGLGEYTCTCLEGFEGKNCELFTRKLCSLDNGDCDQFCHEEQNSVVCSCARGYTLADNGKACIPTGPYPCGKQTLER
Coagulation factor X, sequence (P00742 235-488 limits assumed): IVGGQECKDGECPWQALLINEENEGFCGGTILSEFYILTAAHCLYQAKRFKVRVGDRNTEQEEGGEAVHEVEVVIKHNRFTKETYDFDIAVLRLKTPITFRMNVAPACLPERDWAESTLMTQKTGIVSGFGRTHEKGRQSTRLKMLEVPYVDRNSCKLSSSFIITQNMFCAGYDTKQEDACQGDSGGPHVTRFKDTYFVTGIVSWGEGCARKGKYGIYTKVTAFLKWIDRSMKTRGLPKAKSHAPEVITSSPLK
Integrin alpha-IIb/beta-3, sequence (P05106 27-788 limits assumed): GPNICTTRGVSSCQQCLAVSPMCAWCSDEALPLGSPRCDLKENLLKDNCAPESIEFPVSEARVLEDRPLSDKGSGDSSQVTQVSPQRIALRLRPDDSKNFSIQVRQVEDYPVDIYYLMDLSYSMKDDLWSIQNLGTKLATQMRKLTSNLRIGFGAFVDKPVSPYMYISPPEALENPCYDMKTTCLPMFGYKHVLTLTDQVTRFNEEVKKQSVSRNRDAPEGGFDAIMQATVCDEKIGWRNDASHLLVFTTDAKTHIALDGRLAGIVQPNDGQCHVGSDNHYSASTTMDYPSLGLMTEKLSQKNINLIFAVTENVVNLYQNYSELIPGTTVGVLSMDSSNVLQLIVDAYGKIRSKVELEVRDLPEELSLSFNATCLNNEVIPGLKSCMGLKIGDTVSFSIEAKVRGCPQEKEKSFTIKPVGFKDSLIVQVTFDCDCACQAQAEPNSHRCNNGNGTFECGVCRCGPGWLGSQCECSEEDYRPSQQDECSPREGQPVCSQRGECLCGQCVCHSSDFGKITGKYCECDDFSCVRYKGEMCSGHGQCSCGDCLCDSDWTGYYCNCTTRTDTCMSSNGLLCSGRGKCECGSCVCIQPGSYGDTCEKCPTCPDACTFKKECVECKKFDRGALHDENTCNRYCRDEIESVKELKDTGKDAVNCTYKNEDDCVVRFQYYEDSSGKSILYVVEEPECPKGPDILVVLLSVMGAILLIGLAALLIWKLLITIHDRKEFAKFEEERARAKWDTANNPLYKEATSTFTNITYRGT
Integrin alpha-IIb/beta-3, sequence (P08514 32-887 limits assumed): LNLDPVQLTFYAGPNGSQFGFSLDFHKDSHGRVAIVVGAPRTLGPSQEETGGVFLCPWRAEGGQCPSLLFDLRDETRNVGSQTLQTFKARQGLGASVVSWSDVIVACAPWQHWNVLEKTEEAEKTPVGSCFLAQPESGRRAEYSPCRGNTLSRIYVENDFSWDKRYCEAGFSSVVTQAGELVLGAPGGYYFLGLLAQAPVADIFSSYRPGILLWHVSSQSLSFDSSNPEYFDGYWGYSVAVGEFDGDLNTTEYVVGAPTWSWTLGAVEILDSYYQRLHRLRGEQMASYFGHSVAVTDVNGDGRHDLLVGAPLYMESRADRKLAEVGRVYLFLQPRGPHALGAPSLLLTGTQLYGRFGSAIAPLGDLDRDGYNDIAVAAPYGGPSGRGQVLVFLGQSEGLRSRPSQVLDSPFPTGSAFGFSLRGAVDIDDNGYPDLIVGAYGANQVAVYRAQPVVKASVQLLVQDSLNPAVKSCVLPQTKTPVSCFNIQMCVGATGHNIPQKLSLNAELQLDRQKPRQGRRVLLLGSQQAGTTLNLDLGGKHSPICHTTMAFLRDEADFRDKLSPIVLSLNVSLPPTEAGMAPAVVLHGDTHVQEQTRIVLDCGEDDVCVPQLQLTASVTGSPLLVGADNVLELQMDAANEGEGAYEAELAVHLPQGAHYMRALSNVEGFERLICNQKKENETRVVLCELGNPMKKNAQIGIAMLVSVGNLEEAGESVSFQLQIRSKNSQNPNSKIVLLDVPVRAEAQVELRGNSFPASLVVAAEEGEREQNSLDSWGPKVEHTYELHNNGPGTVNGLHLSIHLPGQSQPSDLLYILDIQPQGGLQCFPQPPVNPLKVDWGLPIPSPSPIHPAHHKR
Integrin alpha-IIb/beta-3, sequence (P08514 891-1039 limits assumed): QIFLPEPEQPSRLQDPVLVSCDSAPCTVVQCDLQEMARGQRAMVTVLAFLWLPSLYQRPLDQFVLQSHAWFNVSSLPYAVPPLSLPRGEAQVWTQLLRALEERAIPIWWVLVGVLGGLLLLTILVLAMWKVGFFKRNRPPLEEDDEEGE
Integrin alpha-V/beta-3, sequence (P05106 27-788 limits assumed): as the sequence (P05106 27-788 limits assumed) above
Integrin alpha-V/beta-3, sequence (P06756 31-889 limits assumed): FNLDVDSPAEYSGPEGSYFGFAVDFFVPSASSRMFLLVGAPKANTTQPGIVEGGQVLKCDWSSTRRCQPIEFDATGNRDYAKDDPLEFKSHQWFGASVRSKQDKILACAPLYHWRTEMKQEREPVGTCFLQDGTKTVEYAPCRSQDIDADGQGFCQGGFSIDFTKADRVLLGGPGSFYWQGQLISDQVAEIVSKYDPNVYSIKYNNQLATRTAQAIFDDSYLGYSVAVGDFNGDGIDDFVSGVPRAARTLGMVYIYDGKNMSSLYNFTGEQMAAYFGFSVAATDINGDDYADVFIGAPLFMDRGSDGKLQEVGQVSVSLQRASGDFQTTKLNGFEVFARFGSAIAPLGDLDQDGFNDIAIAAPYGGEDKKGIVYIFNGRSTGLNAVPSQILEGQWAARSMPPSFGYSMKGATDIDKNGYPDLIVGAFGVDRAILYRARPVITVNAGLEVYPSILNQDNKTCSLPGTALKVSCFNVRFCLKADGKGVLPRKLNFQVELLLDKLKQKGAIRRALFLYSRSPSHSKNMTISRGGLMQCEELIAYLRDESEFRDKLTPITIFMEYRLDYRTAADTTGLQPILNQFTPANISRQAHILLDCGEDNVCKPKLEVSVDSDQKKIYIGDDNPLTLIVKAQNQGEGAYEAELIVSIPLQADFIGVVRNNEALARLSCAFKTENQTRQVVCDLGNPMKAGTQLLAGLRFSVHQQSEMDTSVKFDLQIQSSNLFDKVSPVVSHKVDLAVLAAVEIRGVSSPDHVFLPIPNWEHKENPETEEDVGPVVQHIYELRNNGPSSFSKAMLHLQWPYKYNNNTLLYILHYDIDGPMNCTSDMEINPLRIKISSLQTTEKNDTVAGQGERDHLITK
Integrin alpha-V/beta-3, sequence (P06756 891-1048 limits assumed): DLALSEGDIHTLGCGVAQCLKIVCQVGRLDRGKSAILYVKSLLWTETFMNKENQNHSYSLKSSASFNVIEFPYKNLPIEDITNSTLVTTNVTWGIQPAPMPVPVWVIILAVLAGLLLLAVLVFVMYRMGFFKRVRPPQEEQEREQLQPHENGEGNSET

Structure (SMILES) | pIC50 (Integrin alpha-V/beta-3) | pKi (Coagulation factor X) | pIC50 [1] | pKi (Prothrombin) | Ratio Ki [2] | Ratio Ki [3]
CN1CC(C)(COc2ccc(C(=N)N)cc2)Oc2cc(N(Cc3ccc(F)c(F)c3)C(=O)C(=O)O)ccc21 (configuration not stated) | < 4.00 | 5.44 | 4.51 |  |  | 
CN1CC(C)(COc2ccc(C(=N)N)cc2)Oc2ccc(N(Cc3cccc(F)c3)C(=O)C(=O)O)cc21 (configuration not stated) | < 4.00 | 4.74 | 5.66 |  |  | 
CN1CC(C)(COc2ccc(C(=N)N)cc2)Oc2ccc(N(Cc3cc(F)cc(F)c3)C(=O)C(=O)O)cc21 (configuration not stated) | < 4.00 | 4.85 | 5.47 |  |  | 
CCOC(=O)CN(Cc1ccccc1)c1ccc2c(c1)OC(C)(COc1ccc(C(=N)N)cc1)CN2C (configuration not stated) | < 4.00 |  | 4.55 | 6.49 |  | 
CCOC(=O)CN(Cc1cccc(F)c1)c1ccc2c(c1)OC(C)(COc1ccc(C(=N)N)cc1)CN2C (configuration not stated) | < 4.00 | 5.92 | < 4.00 |  |  | 
CCOC(=O)CN(Cc1ccc(F)c(F)c1)c1ccc2c(c1)OC(C)(COc1ccc(C(=N)N)cc1)CN2C (configuration not stated) | < 4.00 | 5.82 | < 4.00 |  |  | 
CN1CC(C)(COc2ccc(C(=N)N)cc2)Oc2cc(N(Cc3ccc(F)cc3)C(=O)C(=O)O)ccc21 (configuration not stated) | < 4.00 | 5.11 | 4.47 |  |  | 
CN1CC(C)(COc2ccc(C(=N)N)cc2)Oc2ccc(N(CC(=O)O)Cc3ccc(F)cc3)cc21 (configuration not stated) | < 4.00 | 5.11 | 5.70 | 6.12 |  | 
CCOC(=O)CN(Cc1ccc(F)c(F)c1)c1ccc2c(c1)N(C)CC(C)(COc1ccc(C(=N)N)cc1)O2 (configuration not stated) | < 4.00 | 5.10 | < 4.00 | 6.08 |  | 
CN1CC(C)(COc2ccc(C(=N)N)cc2)Oc2cc(N(Cc3ccccc3)C(=O)C(=O)O)ccc21 (configuration not stated) | < 4.00 |  | 4.41 |  |  | 
CN1CC(C)(COc2ccc(C(=N)N)cc2)Oc2ccc(N(Cc3ccc(F)cc3)C(=O)C(=O)O)cc21 (configuration not stated) | < 4.00 | 4.79 | 5.74 |  |  | 
CN1CC(C)(COc2ccc(C(=N)N)cc2)Oc2ccc(N(Cc3ccc(F)c(F)c3)C(=O)C(=O)O)cc21 (configuration not stated) | < 4.00 | 4.85 | 5.60 |  |  | 
CCOC(=O)CN(Cc1ccccc1)c1ccc2c(c1)N(C)CC(C)(COc1ccc(C(=N)N)cc1)O2 (configuration not stated) | < 4.00 |  | 4.27 |  |  | 
CN1CC(C)(COc2ccc(C(=N)N)cc2)Oc2cc(N(CC(=O)O)Cc3cccc(F)c3)ccc21 (configuration not stated) | < 4.00 | 5.18 | 4.22 | 6.49 | 5 | 
CN1CC(C)(COc2ccc(C(=N)N)cc2)Oc2cc(N(CC(=O)O)Cc3ccc(F)c(F)c3)ccc21 (configuration not stated) | < 4.00 | 5.36 | 4.10 | 6.09 | 1.6 | 5.4
CCOC(=O)C(=O)N(Cc1cc(F)cc(F)c1)c1ccc2c(c1)OC(C)(COc1ccc(C(=N)N)cc1)CN2C (configuration not stated) | < 4.00 | 6.10 | < 4.00 | 7.74 |  | 
CCOC(=O)C(=O)N(Cc1cccc(F)c1)c1ccc2c(c1)N(C)CC(C)(COc1ccc(C(=N)N)cc1)O2 (configuration not stated) | < 4.00 | 5.31 | < 4.00 |  |  | 
CN1CC(C)(COc2ccc(C(=N)N)cc2)Oc2ccc(N(CC(=O)O)Cc3ccc(F)c(F)c3)cc21 (configuration not stated) | < 4.00 | 5.19 | 5.96 | 6.48 | 1.7 | 20
CN1CC(C)(COc2ccc(C(=N)N)cc2)Oc2cc(N(Cc3cccc(F)c3)C(=O)C(=O)O)ccc21 (configuration not stated) | < 4.00 | 5.39 | 4.48 |  |  | 

Structure (SMILES) | pIC50 (Integrin alpha-V/beta-3) | pKi (Coagulation factor X) | pIC50 [1] | pKi (Prothrombin) | Ratio Ki [2] | Ratio Ki [3]
CCOC(=O)C(=O)N(Cc1ccc(F)c(F)c1)c1ccc2c(c1)N(C)CC(C)(COc1ccc(C(=N)N)cc1)O2 (configuration not stated) | < 4.00 | 5.33 | < 4.00 |  |  | 
CCOC(=O)C(=O)N(Cc1ccccc1)c1ccc2c(c1)OC(C)(COc1ccc(C(=N)N)cc1)CN2C (configuration not stated) | < 4.00 |  | 4.28 |  |  | 
CCOC(=O)CN(Cc1ccc(F)cc1)c1ccc2c(c1)N(C)CC(C)(COc1ccc(C(=N)N)cc1)O2 (configuration not stated) | < 4.00 | 5.18 | < 4.00 | 6.14 |  | 
CN1CC(C)(COc2ccc(C(=N)N)cc2)Oc2cc(N(CC(=O)O)Cc3cc(F)cc(F)c3)ccc21 (configuration not stated) | < 4.00 | 5.40 | 4.35 | 6.70 | 6.5 | 20
CCOC(=O)C(=O)N(Cc1ccc(F)cc1)c1ccc2c(c1)OC(C)(COc1ccc(C(=N)N)cc1)CN2C (configuration not stated) | < 4.00 | 5.55 | < 4.00 | 7.64 |  | 
CN1CC(C)(COc2ccc(C(=N)N)cc2)Oc2cc(N(CC(=O)O)Cc3ccc(F)cc3)ccc21 (configuration not stated) | < 4.00 | 5.25 | 4.31 | 6.62 |  | 
CCOC(=O)CN(Cc1cc(F)cc(F)c1)c1ccc2c(c1)N(C)CC(C)(COc1ccc(C(=N)N)cc1)O2 (configuration not stated) | < 4.00 | 5.01 | < 4.00 |  |  | 
CCOC(=O)C(=O)N(Cc1ccccc1)c1ccc2c(c1)N(C)CC(C)(COc1ccc(C(=N)N)cc1)O2 (configuration not stated) | < 4.00 |  | 4.31 |  |  | 
CN1CC(C)(COc2ccc(C(=N)N)cc2)Oc2ccc(N(CC(=O)O)Cc3cc(F)cc(F)c3)cc21 (configuration not stated) | < 4.00 | 5.01 | 5.60 | 6.12 |  | 
CCOC(=O)CN(Cc1cccc(F)c1)c1ccc2c(c1)N(C)CC(C)(COc1ccc(C(=N)N)cc1)O2 (configuration not stated) | < 4.00 | 5.17 | < 4.00 | 6.10 |  | 
CN1CC(C)(COc2ccc(C(=N)N)cc2)Oc2ccc(N(CC(=O)O)Cc3cccc(F)c3)cc21 (configuration not stated) | < 4.00 | 5.12 | 5.82 | 6.17 |  | 
CCOC(=O)CN(Cc1cc(F)cc(F)c1)c1ccc2c(c1)OC(C)(COc1ccc(C(=N)N)cc1)CN2C (configuration not stated) | < 4.00 | 4.82 | < 4.00 |  |  | 
CCOC(=O)C(=O)N(Cc1ccc(F)c(F)c1)c1ccc2c(c1)OC(C)(COc1ccc(C(=N)N)cc1)CN2C (configuration not stated) | < 4.00 | 5.80 | < 4.00 | 7.55 |  | 
CCOC(=O)CN(Cc1ccc(F)cc1)c1ccc2c(c1)OC(C)(COc1ccc(C(=N)N)cc1)CN2C (configuration not stated) | < 4.00 | 5.80 | < 4.00 | 6.44 |  | 
CCOC(=O)C(=O)N(Cc1ccc(F)cc1)c1ccc2c(c1)N(C)CC(C)(COc1ccc(C(=N)N)cc1)O2 (configuration not stated) | < 4.00 | 5.26 | < 5.00 |  |  | 
CCOC(=O)C(=O)N(Cc1cc(F)cc(F)c1)c1ccc2c(c1)N(C)CC(C)(COc1ccc(C(=N)N)cc1)O2 (configuration not stated) | < 4.00 | 5.22 | < 4.00 |  |  | 
CN1CC(C)(COc2ccc(C(=N)N)cc2)Oc2ccc(N(Cc3ccccc3)C(=O)C(=O)O)cc21 (configuration not stated) | < 4.00 |  | 5.55 |  |  | 
CN1CC(C)(COc2ccc(C(=N)N)cc2)Oc2cc(N(Cc3cc(F)cc(F)c3)C(=O)C(=O)O)ccc21 (configuration not stated) | < 4.00 | 5.80 | 4.51 |  |  | 
CCOC(=O)C(=O)N(Cc1cccc(F)c1)c1ccc2c(c1)OC(C)(COc1ccc(C(=N)N)cc1)CN2C (configuration not stated) | < 4.00 | 5.80 | < 4.00 | 7.72 |  | 
